Reference: ChEMBL document CHEMBL4325892, “4-tert-Pentylphenoxyalkyl derivatives - Histamine H3 receptor ligands and monoamine oxidase B inhibitors” (Bioorg Med Chem Lett, 2018)

What was measured:
MAO-A = biological target: T1, MAO-A (Homo sapiens, UniProt P21397); assay: Inhibition of human MAO-A expressed in baculovirus infected BTI insect cells at 10 uM using p-tyramine as substrate preincubated for 30 mins followed by substrate addition and measured after 1 hr by fluorescence-based Amplex Red MAO assay relative to control; conditions: probe p-tyramine
T1 sequence (P21397 whole entry): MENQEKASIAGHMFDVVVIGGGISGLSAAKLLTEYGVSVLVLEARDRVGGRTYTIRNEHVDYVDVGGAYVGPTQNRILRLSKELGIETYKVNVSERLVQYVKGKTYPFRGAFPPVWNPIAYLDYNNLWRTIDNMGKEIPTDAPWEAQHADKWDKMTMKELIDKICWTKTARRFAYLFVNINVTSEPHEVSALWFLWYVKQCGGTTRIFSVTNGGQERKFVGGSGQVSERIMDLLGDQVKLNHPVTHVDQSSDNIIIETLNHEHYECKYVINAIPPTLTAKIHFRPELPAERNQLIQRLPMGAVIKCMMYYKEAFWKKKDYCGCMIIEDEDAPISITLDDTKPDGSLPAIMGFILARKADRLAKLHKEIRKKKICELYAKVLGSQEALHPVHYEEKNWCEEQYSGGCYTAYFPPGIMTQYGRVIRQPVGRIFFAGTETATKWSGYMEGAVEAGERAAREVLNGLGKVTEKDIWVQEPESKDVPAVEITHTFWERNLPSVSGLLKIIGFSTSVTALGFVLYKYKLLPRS

[1] = biological target: T2, Amine oxidase [flavin-containing] B (Homo sapiens, UniProt P27338); assay: Inhibition of human MAO-B expressed in baculovirus infected BTI insect cells using p-tyramine as substrate preincubated for 30 mins followed by substrate addition and measured after 1 hr by fluorescence-based Amplex Red MAO assay
T2 sequence (P27338 whole entry): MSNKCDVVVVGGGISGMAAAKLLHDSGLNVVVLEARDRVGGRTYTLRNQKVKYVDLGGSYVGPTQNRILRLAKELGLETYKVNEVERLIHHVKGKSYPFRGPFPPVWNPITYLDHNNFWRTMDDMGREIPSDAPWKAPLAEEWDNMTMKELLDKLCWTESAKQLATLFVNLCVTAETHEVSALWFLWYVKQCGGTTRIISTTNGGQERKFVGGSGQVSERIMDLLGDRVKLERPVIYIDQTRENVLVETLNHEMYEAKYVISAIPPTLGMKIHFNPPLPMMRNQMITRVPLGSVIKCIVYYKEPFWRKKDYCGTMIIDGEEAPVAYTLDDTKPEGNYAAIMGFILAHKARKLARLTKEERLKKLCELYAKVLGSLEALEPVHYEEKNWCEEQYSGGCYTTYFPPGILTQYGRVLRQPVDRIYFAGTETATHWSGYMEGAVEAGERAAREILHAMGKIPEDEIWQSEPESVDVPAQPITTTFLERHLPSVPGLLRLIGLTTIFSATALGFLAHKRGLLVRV

[2] = biological target: T2, Amine oxidase [flavin-containing] B; assay: Reversible inhibition of human MAO-B expressed in baculovirus infected BTI insect cells at IC80 preincubated with compound and p-tyramine for 22 mins followed by p-tyramine increase to 1 mM and measured every minute for 5 hrs by fluorescence assay
How it was run: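 Reversibility test: hMAO B preincubated with inhibitor in the presence of 10 μM para-tyramine. After 22 min, para-tyramine raised to 1 mM, then fluorescence read every minute for 5 h.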

Histamine H3 receptor = Histamine H3 receptor (Homo sapiens, UniProt Q9Y5N1); assay: Displacement of [3H]-N-alpha-methylhistamine from human H3 receptor expressed in CHO-K1 cell membranes after 60 mins by microbeta2 scintillation counting analysis
Sequence of Histamine H3 receptor (Q9Y5N1 whole entry): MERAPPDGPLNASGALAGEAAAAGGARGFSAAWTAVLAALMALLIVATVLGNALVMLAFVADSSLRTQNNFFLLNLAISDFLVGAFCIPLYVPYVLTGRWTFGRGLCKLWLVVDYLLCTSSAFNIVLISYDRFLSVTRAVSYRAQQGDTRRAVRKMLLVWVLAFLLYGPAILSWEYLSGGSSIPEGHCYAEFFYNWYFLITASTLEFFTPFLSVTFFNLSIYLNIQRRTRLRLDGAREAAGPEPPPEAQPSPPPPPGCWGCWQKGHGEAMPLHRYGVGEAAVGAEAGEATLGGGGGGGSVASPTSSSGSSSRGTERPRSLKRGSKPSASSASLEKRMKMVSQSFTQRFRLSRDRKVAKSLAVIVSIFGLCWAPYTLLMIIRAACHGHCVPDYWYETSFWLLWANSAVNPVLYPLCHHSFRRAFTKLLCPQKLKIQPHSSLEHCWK
How it was run: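 Radioligand binding with [3H]Nα-methylhistamine on membrane preparations from CHO-K1 cells stably expressing human H3 receptor; Ki reported as the mean of two independent experiments ± SEM.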

[3] = biological target: T2, Amine oxidase [flavin-containing] B; assay: Inhibition of human MAO-B expressed in baculovirus infected BTI insect cells at 1 uM using p-tyramine as substrate preincubated for 30 mins followed by substrate addition and measured after 1 hr by fluorescence-based Amplex Red MAO assay relative to control
[4] = biological target: T2, Amine oxidase [flavin-containing] B; assay: Non-competitive inhibition of human MAO-B expressed in baculovirus infected BTI insect cells at 0.2 to 20 nM preincubated with compound and p-tyramine for 22 mins followed by p-tyramine increase to 1 mM and measured every minute for 5 hrs by Lineweaver-Burk plot analysis
How it was run: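 Kinetic mode study: hMAO B activity measured at inhibitor 0, 0.2, 0.5 and 20 nM, each across six para-tyramine concentrations (0.05, 0.1, 0.5, 1.0, 1.5, 2.0 mM) to assign inhibition type.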

CCC(C)(C)c1ccc(OCCCN2CCCCC2)cc1
inhibition at 1 h, 10 µM (MAO-A): 14%
IC50 [1]: 19 nM
inhibition (INH) [2]: Active
Ki (Histamine H3 receptor): 37 nM

CCC(C)(C)c1ccc(OCCCCCN2CCCC(C)C2)cc1 (configuration not stated)
inhibition at 1 µM [3]: 29%
IC50 [1]: > 1000 nM

CCC(C)(C)c1ccc(OCCCCCN2CCCCC2)cc1
inhibition at 1 µM [3]: 28%
IC50 [1]: > 1000 nM

CCC(C)(C)c1ccc(OCCCCCCN2CCCCC2)cc1
inhibition at 1 µM [3]: 21%
IC50 [1]: > 1000 nM

CCC(C)(C)c1ccc(OCCCCCCCCN2CCC(C)CC2)cc1
inhibition at 1 µM [3]: 37%
IC50 [1]: > 1000 nM

CCC(C)(C)c1ccc(OCCCCN2CCCC(C)C2)cc1 (configuration not stated)
IC50 [1]: 1230 nM

CCC(C)(C)c1ccc(OCCCCCCCN2CCCCC2)cc1
inhibition at 1 µM [3]: 18%
IC50 [1]: > 1000 nM

CCC(C)(C)c1ccc(OCCCCCCCN2CCCCCC2)cc1
IC50 [1]: 1490 nM

CCC(C)(C)c1ccc(OCCCCCCCCN2CCCCCC2)cc1
inhibition at 1 µM [3]: 40%
IC50 [1]: > 1000 nM

CCC(C)(C)c1ccc(OCCCCCN2CCC(C)CC2)cc1
inhibition at 1 µM [3]: 48%
IC50 [1]: > 1000 nM

CCC(C)(C)c1ccc(OCCCCN2CCCCC2)cc1
inhibition at 1 h, 10 µM (MAO-A): 10%
IC50 [1]: 379 nM

CCC(C)(C)c1ccc(OCCCCCCCN2CCC(C)CC2)cc1
inhibition at 1 µM [3]: 35%
IC50 [1]: > 1000 nM

CCC(C)(C)c1ccc(OCCCCN2CCCCCC2)cc1
IC50 [1]: 609 nM

CCC(C)(C)c1ccc(OCCCCCN2CCCCCC2)cc1
IC50 [1]: 1130 nM

CCC(C)(C)c1ccc(OCCCCCCCCN2CCCC(C)C2)cc1 (configuration not stated)
inhibition at 1 µM [3]: 33%
IC50 [1]: > 1000 nM

CCC(C)(C)c1ccc(OCCCCCCN2CCC(C)CC2)cc1
inhibition at 1 µM [3]: 37%
IC50 [1]: > 1000 nM

CCC(C)(C)c1ccc(OCCCCCCN2CCCC(C)C2)cc1 (configuration not stated)
inhibition at 1 µM [3]: 46%
IC50 [1]: > 1000 nM

CCC(C)(C)c1ccc(OCCCCCCCN2CCCC(C)C2)cc1 (configuration not stated)
inhibition at 1 µM [3]: 35%
IC50 [1]: > 1000 nM

CCC(C)(C)c1ccc(OCCCCN2CCC(C)CC2)cc1
inhibition at 1 µM [3]: 47%
IC50 [1]: > 1000 nM

CCC(C)(C)c1ccc(OCCCCCCCCN2CCCCC2)cc1
inhibition at 1 µM [3]: 22%
IC50 [1]: > 1000 nM

CCC(C)(C)c1ccc(OCCCCCCN2CCCCCC2)cc1
IC50 [1]: 390 nM

CCC(C)(C)c1ccc(OCCCN2CCCCC2C)cc1 (configuration not stated)
inhibition at 1 h, 10 µM (MAO-A): 5%
IC50 [1]: 20 nM
inhibition (INH) [2]: Active
Ki (Histamine H3 receptor): 437 nM

CCC(C)(C)c1ccc(OCCCN2C(C)CCCC2C)cc1 (configuration not stated)
inhibition at 1 h, 10 µM (MAO-A): 5%
IC50 [1]: 22 nM
inhibition (INH) [2]: Active
Ki (Histamine H3 receptor): 140 nM

CCC(C)(C)c1ccc(OCCCN2CCC(C)CC2)cc1
IC50 [1]: 2070 nM
Ki (Histamine H3 receptor): 147 nM

CCC(C)(C)c1ccc(OCCCN2CCCCCC2)cc1
inhibition at 1 h, 10 µM (MAO-A): 12%
IC50 [1]: 65 nM
Ki (Histamine H3 receptor): 298 nM

CCC(C)(C)c1ccc(OCCCN2CC(C)CC(C)C2)cc1 (configuration not stated)
inhibition at 1 h, 10 µM (MAO-A): 7%
IC50 [1]: 962 nM
Ki (Histamine H3 receptor): 753 nM

CCC(C)(C)c1ccc(OCCCN2CCCC(C)(C)C2)cc1
inhibition at 1 h, 10 µM (MAO-A): 7%
IC50 [1]: 417 nM
Ki (Histamine H3 receptor): > 1000 nM

CCC(C)(C)c1ccc(OCCCN2CCCC(C)C2)cc1 (configuration not stated)
inhibition at 1 h, 10 µM (MAO-A): 11%
IC50 [1]: 428 nM
Ki (Histamine H3 receptor): 100 nM

CCC(C)(C)c1ccc(OCCCN2CCCC2)cc1
inhibition at 1 h, 10 µM (MAO-A): 5%
IC50 [1]: 4.5 nM
inhibition (INH) [4]: Active
inhibition (INH) [2]: Active
Ki (Histamine H3 receptor): 63 nM

C[C@H](NCc1ccc(OCc2cccc(F)c2)cc1)C(N)=O [SAFINAMIDE]
inhibition (INH) [2]: Active
